Consider 1 compound from ChEMBL document CHEMBL2086372 (ACS Med Chem Lett, 2012).

For orientation: Ki means a measure of affinity in units of concentration, obtained from inhibition or displacement.

Active and inactive are the calls of the source. The calls are words filed in the database; no cut-off is given here.

Series [1] relates to Mus musculus. As to the kind of experiment: Effect on morphine-dependence in CD1 mouse assessed as decrease in naloxone-precipitated rearing at 0.05 mg/kg, ip administered chronically 15 mins prior to each morphine challenge relative to vehicle-treated control. It is filed as functional, organism-based. Further details: dose 0.05 mg/kg. The method, boiled down: (§1)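 Acquisition of morphine dependence in mice, tested with repeated ip dosing (racemate 0.05 mg/kg, enantiomers 0.025 mg/kg). Withdrawal was precipitated by naloxone. Scored signs were jumping frequency and somatic signs (rearing, forepaw tremors, teeth chatter). Groups were compared with vehicle and with the morphine group.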

The nature of series [2]: Permeability of the compound at 10 uM after 4 hrs by PAMPA assay. It is filed as ADME.
Series [3] relates to Mus musculus. The series can be described thus: Effect on morphine-dependence in CD1 mouse assessed as decrease in naloxone-precipitated jumping at 0.05 mg/kg, ip administered acutely 15 mins prior to naloxone challenge relative to vehicle-treated control. It is filed as functional, organism-based. Also on record: dose 0.05 mg/kg. The method, boiled down:
(§2)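 Expression of morphine dependence in mice, tested with a single acute ip dose (racemate 0.05 mg/kg, enantiomers 0.025 mg/kg). Withdrawal was precipitated by naloxone in control and morphine-treated mice. Scored signs were jumping frequency and somatic signs (rearing, forepaw tremors, teeth chatter). Groups were compared with vehicle and with the morphine group.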

Series [4] deals with Mus musculus. The series can be described thus: Effect on morphine-dependence in CD1 mouse assessed as decrease in naloxone-precipitated teeth chatter at 0.05 mg/kg, ip administered chronically 15 mins prior to each morphine challenge relative to vehicle-treated control. It is filed as functional, organism-based. Also on record: dose 0.05 mg/kg. The gist of the method: as §1

Series [5] concerns Mus musculus. As to the kind of experiment: Effect on morphine-dependence in CD1 mouse assessed as decrease in naloxone-precipitated forepaw tremors at 0.05 mg/kg, ip administered chronically 15 mins prior to each morphine challenge relative to vehicle-treated control. It is filed as functional, organism-based. Also on record: dose 0.05 mg/kg. The method, boiled down:
as §1

In series [6] the test system is Mus musculus. The series can be described thus: Effect on morphine-dependence in CD1 mouse assessed as decrease in naloxone-precipitated jumping at 0.05 mg/kg, ip administered chronically 15 mins prior to each morphine challenge relative to vehicle-treated control. Also on record: dose 0.05 mg/kg. It is filed as functional, organism-based. The method, boiled down:
as §1

In series [7] the target is T1, Alpha-2C adrenergic receptor (Homo sapiens) (UniProt P18825).
T1 sequence (whole entry): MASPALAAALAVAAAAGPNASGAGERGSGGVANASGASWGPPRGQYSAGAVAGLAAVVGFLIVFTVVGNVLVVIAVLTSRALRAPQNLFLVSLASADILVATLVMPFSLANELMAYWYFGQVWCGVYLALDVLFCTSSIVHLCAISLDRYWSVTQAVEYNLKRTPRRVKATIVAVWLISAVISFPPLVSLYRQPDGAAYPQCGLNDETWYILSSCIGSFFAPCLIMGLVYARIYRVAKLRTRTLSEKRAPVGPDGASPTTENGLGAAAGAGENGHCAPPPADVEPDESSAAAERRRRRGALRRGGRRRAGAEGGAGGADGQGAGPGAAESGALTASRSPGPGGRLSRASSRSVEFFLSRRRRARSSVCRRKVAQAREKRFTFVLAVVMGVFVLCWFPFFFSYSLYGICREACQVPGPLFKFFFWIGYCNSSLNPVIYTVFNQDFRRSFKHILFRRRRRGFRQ
As to the kind of experiment: Agonist activity at human alpha2C adrenoceptor expressed in CHO cells assessed as extracellular acidification measured after 4 mins by cytosensor microphysiometric analysis relative to control. It is filed as functional, cell-based. The gist of the method: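 Binding and functional assays run on CHO cells expressing recombinant human α2-AR subtypes. Functional read-outs are agonist potency (pEC50) with intrinsic activity (ia), or antagonist pKb. Affinity is reported as pKi. Values are means ± SEMs of 3–6 separate experiments.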

The test system of series [8] is Mus musculus. As to the kind of experiment: Antidepressant activity in CD1 mouse assessed as decrease in immobility time at 0.05 mg/kg, ip after 15 mins by forced swim test relative to vehicle-treated control. Further details: dose 0.05 mg/kg. It is filed as functional, organism-based. The method, boiled down:
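Mouse forced swimming test with immobility time as the read-out. Single ip doses were 0.012, 0.025, 0.05, 0.2 or 0.5 mg/kg, with fluoxetine 20 mg/kg ip as reference. Results are compared against vehicle-treated mice and given as means ± SEMs of 8–9 animals.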

The nature of series [9]: Aqueous solubility of the compound after 1 hr at pH 7.4. It is filed as physicochemical. The settings on record: buffer, pH 7.4, 1 h.
The subject of series [10] is Mus musculus. As to the kind of experiment: Effect on morphine-dependence in CD1 mouse assessed as decrease in naloxone-precipitated teeth chatter at 0.05 mg/kg, ip administered acutely 15 mins prior to naloxone challenge relative to vehicle-treated control. Also on record: dose 0.05 mg/kg. It is filed as functional, organism-based. The method, boiled down: as §2
The subject of series [11] is Mus musculus. As to the kind of experiment: Effect on morphine-dependence in CD1 mouse assessed as decrease in naloxone-precipitated rearing at 0.05 mg/kg, ip administered acutely 15 mins prior to naloxone challenge relative to vehicle-treated control. It is filed as functional, organism-based. Further details: dose 0.05 mg/kg. The method, boiled down: as §2
Series [12] deals with T2, 5-hydroxytryptamine receptor 1A (Homo sapiens, UniProt P08908).
T2 sequence (P08908 whole entry): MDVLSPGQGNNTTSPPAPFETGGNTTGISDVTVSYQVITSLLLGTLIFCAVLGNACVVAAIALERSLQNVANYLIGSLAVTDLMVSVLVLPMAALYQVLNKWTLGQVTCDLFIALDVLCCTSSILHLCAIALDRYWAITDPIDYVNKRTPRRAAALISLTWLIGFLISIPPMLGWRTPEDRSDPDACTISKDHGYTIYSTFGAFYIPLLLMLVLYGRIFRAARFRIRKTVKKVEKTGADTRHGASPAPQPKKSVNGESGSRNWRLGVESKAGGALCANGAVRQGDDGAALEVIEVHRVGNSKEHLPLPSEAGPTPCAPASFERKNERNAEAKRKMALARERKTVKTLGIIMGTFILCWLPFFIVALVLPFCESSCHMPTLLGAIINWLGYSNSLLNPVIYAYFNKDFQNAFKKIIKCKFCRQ
As to the kind of experiment: Displacement of [3H]8-OH-DPAT from human 5HT1A receptor expressed in HeLa cells after 30 mins. In kind it is cell-based. The method, boiled down:
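pKi is derived from displacement of [3H]-8-OH-DPAT binding at human cloned 5-HT1A receptor. Values are means ± SEMs of 3–6 separate experiments.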
On the technique in general: In a radioligand displacement assay an active substance lowers the binding of a labelled ligand.

For series [13], the system named is Mus musculus. As to the kind of experiment: Effect on morphine-dependence in CD1 mouse assessed as decrease in naloxone-precipitated forepaw tremors at 0.05 mg/kg, ip administered acutely 15 mins prior to naloxone challenge relative to vehicle-treated control. It is filed as functional, organism-based. Further details: dose 0.05 mg/kg. The method, boiled down:
as §2

As to `CC(Oc1ccccc1CC1CC1)C1=NCCN1` (racemic) [CYCLOMETHYLINE], the result in [1], in [3], in series [4], in series [5], in series [6] and in [8] was Active. Also, the outcome in [10], in [11] and in [13] was Active. For the same compound, in [2], the permeability entry is listed as “permeable”. Also, the Intrinsic activity in [7] is 0.8. The solubility entry in series [9] was “soluble”. In addition, the Ki in [12] is 10.5 nM.
